Assay results from ChEMBL document CHEMBL1149152, “Selective, orally active gamma-aminobutyric acidA alpha5 receptor inverse agonists as cognition enhancers” (J Med Chem, 2004).

How the values were obtained:
[1] = target: GABA-A receptor; alpha-1/beta-3/gamma-2 (Homo sapiens) (UniProt P14867+P18507+P28472); assay: Percentage modulation of submaximal (EC20) response to GABA in Xenopus oocytes expressing human GABA-A alpha-1-beta-3-gamma-2 subunits; type: cell-based; conditions: Oocyte; further: test concentration or dose not given here
Method in brief: (§1)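 Two-electrode voltage clamp on Xenopus laevis oocytes transiently expressing human GABA-A receptor subtypes. Modulation of the submaximal GABA (EC20) ion current is expressed as a percentage. Values are the arithmetic mean ± SEM from at least three independent cells.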

[2] = target: T1, GABA-A receptor; alpha-1/beta-3/gamma-2 (Homo sapiens, UniProt P14867+P18507+P28472); assay: Displacement of [3H]-Ro- 15-1788 from human GABA-A alpha-1-beta-3-gamma-2 receptor subunits expressed in Xenopus oocytes; type: cell-based, Oocyte
T1 sequence (P14867 whole entry): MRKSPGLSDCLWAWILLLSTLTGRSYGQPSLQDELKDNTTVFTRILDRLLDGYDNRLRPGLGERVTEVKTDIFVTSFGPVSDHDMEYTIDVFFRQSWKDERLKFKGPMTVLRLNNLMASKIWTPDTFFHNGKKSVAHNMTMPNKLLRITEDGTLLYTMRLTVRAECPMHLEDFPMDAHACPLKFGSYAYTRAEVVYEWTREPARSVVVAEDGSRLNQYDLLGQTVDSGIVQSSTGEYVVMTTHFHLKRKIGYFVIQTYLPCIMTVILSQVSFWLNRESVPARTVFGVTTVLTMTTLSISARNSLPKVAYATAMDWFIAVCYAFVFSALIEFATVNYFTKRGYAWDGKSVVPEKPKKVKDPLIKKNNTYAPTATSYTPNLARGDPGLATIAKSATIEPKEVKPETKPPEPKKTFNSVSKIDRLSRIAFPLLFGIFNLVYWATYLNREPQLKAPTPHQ
T1 sequence (P18507 whole entry): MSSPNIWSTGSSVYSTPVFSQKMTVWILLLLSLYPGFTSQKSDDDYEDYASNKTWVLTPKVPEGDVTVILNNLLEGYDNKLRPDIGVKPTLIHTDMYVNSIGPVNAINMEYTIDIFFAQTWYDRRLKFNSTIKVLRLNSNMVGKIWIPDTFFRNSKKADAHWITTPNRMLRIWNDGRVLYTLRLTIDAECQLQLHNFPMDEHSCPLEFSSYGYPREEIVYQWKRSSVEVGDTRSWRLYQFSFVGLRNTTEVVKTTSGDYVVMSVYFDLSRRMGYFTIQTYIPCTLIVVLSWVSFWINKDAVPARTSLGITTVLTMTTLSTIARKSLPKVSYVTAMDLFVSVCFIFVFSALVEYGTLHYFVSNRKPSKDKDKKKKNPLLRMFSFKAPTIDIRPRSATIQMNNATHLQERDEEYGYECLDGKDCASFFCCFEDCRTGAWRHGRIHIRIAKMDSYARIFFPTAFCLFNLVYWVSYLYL
T1 sequence (P28472 whole entry): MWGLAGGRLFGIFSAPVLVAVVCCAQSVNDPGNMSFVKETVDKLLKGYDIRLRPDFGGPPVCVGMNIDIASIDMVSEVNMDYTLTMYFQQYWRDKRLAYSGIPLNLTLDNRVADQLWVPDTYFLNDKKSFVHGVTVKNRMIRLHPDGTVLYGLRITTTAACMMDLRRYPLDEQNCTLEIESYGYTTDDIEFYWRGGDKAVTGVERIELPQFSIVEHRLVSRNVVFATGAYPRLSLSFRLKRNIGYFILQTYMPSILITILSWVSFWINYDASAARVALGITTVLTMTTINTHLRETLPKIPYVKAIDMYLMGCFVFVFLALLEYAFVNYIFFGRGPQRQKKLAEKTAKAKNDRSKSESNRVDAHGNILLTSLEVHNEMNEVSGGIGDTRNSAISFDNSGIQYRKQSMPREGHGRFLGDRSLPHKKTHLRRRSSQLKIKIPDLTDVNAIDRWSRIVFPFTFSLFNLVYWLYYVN
Method in brief: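 Radioligand binding to recombinant human GABA-A receptor subtypes, measuring displacement of [3H]Ro 15-1788. Ki values are the mean of at least two independent determinations, with SEM given where at least three were performed.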

[3] = target: T2, GABA-A receptor; alpha-3/beta-3/gamma-2 (Homo sapiens, UniProt P18507+P28472+P34903); assay: Displacement of [3H]-Ro- 15-1788 from human GABA-A alpha-3-beta-3-gamma-2 receptor subunits expressed in Xenopus oocytes; type: cell-based, Oocyte
T2 sequence (P18507 whole entry): T1 sequence (P18507 whole entry)
T2 sequence (P28472 whole entry): T1 sequence (P28472 whole entry)
T2 sequence (P34903 whole entry): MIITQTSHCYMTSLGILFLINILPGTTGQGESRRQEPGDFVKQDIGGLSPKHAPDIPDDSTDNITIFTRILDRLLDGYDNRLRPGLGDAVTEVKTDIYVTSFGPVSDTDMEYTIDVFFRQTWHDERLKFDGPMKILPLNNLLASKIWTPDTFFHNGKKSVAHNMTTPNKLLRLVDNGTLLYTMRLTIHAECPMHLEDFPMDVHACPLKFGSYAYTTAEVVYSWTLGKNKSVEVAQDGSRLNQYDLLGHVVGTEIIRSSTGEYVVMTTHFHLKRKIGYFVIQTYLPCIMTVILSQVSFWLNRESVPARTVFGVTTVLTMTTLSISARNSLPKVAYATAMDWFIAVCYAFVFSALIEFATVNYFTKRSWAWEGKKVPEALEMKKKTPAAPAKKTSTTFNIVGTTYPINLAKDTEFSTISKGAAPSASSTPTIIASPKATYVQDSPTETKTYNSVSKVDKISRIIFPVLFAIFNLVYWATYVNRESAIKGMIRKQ
Method in brief: (§2)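 Radioligand displacement of [3H]Ro 15-1788 from recombinant human GABA-A receptor subtypes. Ki values are the mean of at least two independent determinations, with SEM given where at least three were performed.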

[4] = target: GABA-A receptor; alpha-2/beta-3/gamma-2 (Homo sapiens) (UniProt P18507+P28472+P47869); assay: Percentage modulation of submaximal (EC20) response to GABA in Xenopus oocytes expressing human GABA-A alpha-2-beta-3-gamma-2 subunits; type: cell-based; conditions: Oocyte; method in brief: as §1; further: test concentration or dose not given here
[5] = target: T3, GABA-A receptor; alpha-5/beta-3/gamma-2 (Homo sapiens, UniProt P18507+P28472+P31644); assay: Displacement of [3H]-Ro- 15-1788 from human GABA-A alpha-5-beta-3-gamma-2 receptor subunits expressed in Xenopus oocytes; type: cell-based, Oocyte; method in brief: as §2
T3 sequence (P18507 whole entry): T1 sequence (P18507 whole entry)
T3 sequence (P28472 whole entry): T1 sequence (P28472 whole entry)
T3 sequence (P31644 whole entry): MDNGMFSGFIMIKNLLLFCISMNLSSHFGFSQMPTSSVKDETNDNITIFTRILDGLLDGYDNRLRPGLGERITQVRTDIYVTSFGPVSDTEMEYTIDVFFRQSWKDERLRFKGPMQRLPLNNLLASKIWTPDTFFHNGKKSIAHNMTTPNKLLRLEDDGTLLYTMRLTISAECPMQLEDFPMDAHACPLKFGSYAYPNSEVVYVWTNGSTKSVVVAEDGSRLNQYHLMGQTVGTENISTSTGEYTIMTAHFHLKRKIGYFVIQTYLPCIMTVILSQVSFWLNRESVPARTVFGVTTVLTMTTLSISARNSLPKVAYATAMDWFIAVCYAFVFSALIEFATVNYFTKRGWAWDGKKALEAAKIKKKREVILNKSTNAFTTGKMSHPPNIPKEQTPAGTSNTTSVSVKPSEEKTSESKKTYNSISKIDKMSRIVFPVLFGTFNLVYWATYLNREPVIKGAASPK

[6] = target: T4, GABA-A receptor; alpha-2/beta-3/gamma-2 (Homo sapiens, UniProt P18507+P28472+P47869); assay: Displacement of [3H]-Ro- 15-1788 from human GABA-A alpha-2-beta-3-gamma-2 receptor subunits expressed in Xenopus oocytes; type: cell-based, Oocyte; method in brief: as §2
T4 sequence (P18507 whole entry): T1 sequence (P18507 whole entry)
T4 sequence (P28472 whole entry): T1 sequence (P28472 whole entry)
T4 sequence (P47869 whole entry): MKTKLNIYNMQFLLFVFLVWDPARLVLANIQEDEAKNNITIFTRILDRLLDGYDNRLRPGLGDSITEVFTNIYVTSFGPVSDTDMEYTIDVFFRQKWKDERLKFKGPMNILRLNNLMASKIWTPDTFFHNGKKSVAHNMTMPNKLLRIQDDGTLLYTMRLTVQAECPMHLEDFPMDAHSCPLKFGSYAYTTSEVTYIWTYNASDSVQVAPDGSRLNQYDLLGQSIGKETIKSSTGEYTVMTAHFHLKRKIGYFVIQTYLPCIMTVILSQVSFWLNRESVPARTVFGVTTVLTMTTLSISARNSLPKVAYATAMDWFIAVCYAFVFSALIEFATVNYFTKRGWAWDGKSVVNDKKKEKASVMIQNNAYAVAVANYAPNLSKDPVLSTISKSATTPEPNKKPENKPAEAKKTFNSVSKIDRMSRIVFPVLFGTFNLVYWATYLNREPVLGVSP

[7] = target: GABA-A receptor; alpha-3/beta-3/gamma-2 (Homo sapiens) (UniProt P18507+P28472+P34903); assay: Percentage modulation of submaximal (EC20) response to GABA in Xenopus oocytes expressing human GABA-A alpha-3-beta-3-gamma-2 subunits; type: cell-based; conditions: Oocyte; method in brief: as §1; further: test concentration or dose not given here
[8] = target: GABA-A receptor; alpha-5/beta-3/gamma-2 (Homo sapiens) (UniProt P18507+P28472+P31644); assay: Percentage modulation of submaximal (EC20) response to GABA in Xenopus oocytes expressing human GABA-A alpha-5-beta-3-gamma-2 subunits; type: cell-based; conditions: Oocyte; method in brief: as §1; further: test concentration or dose not given here

| SMILES | Efficacy [1] [%] | Ki [2] [nM] | Ki [3] [nM] | Efficacy [4] [%] | Ki [5] [nM] | Ki [6] [nM] | Efficacy [7] [%] | Efficacy [8] [%] |
| --- | --- | --- | --- | --- | --- | --- | --- | --- |
| Cc1cc(-c2nnc3c4ccccc4c(OCc4cnn(C)n4)nn23)no1 | -5 | 1.3 | 0.8 | 9 | 0.87 | 0.64 | -3 | -35 |
| CNC1=Nc2ccc(Cl)cc2C(c2ccccc2)=[N+]([O-])C1 | 165 |  |  | 101 |  |  | 173 |  |
| Cc1cc(-c2nnc3c4ccccc4c(OCc4cnnn4C)nn23)no1 | -8 | 4.2 | 5.2 | -25 | 2 | 2.8 | -6 | -33 |
| Cc1cccc(COc2nn3c(-c4ccccc4)nnc3c3c2C2CCC3CC2)n1 |  | 170 | 25 |  | 2.9 | 46 |  | 15 |
| Cc1cccc(COc2nn3c(-c4nc(C)no4)nnc3c3c2C2CCC3CC2)n1 | -15 | 74 | 7.6 | -10 | 1.1 | 17 | -21 | -35 |
| Cc1cccc(COc2nn3c(-c4cc(C)on4)nnc3c3c2C2CCC3CC2)n1 |  | 280 | 41 | 15 | 4.6 | 86 | -1 | -29 |
| Cc1cccc(COc2nn3c(-c4ccoc4)nnc3c3c2C2CCC3CC2)n1 |  | 250 | 40 | -6 | 3.1 | 63 | -4 | -24 |
| Cc1cccc(COc2nn3c(-c4cc(C)on4)nnc3c3ccccc23)n1 |  | 0.88 | 1.3 |  | 0.79 | 1.6 |  | -15 |
| Cc1cc(-c2nnc3c4ccccc4c(OCc4cn(C)nn4)nn23)no1 | -4 | 0.88 | 0.61 | 12 | 0.66 | 0.58 | 4 | -29 |
| CCc1c(C(=O)OC)ncc2[nH]c3cc(OC)c(OC)cc3c12 | -36 | 16 | 10 | -34 | 2.3 | 11 | -52 | -52 |
| Cc1cc(-c2nnc3c4ccccc4c(OCc4ccccn4)nn23)no1 | -2 | 0.93 | 0.96 |  | 0.62 | 1.5 | -4 | -46 |
| Cc1cccc(COc2nn3c(-c4ccsc4)nnc3c3c2C2CCC3CC2)n1 | 17 | 270 | 48 | 9 | 3.7 | 110 | 38 |  |
